# Compounds with a hit are over-represented: about 2.1% of the library has one in this group of screens.
# LMPTP inh = LMPTP (human) inhibition; P24666; recombinant LMPTP-A, OMFP fluorogenic substrate, fluorescence intensity; inhibition, % at 20 µM; 360,000 compounds, 0.22% hits; AID 651560;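 active means compounds that cut the enzyme signal by at least half of the control window in the single-dose screen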;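 further: plate controls were DMSO wells with enzyme plus substrate for no effect and substrate without enzyme for full effect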
# Target sequence (P24666 whole entry, looked up): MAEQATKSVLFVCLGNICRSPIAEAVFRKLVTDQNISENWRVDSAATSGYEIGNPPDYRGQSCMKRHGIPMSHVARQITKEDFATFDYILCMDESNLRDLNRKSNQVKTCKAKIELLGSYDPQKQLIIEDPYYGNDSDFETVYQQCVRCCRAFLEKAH
#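 Test system – LMPTP-A phosphatase enzyme · Quantity – 0.625 nM LMPTP-A final · Reagent – OMFP substrate, 400 µM final · Dosing – one test concentration per compound, 20 µM, with 3% DMSO overall · Timing – 50 min enzyme reaction at room temperature, protected from light · Detection – fluorescence intensity · Controls – substrate-only low control, DMSO enzyme-plus-substrate high control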
# SUMO1-SIM PPI = alters human SUMO1 binding to SIM partners; inhibition, % at 20 µM; P63165; SUMO1 binding to a labelled peptide, TR-FRET, 1 h; 360,000 compounds, 0.33% hits; in the data active means inhibition above about 37%
# Target sequence (P63165 whole entry, looked up): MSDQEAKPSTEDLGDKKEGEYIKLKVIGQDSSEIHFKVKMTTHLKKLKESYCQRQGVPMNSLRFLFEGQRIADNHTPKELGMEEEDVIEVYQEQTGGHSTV
# GRK2 aptamer HTS = inhibitors of human GRK2 displacing RNA aptamer; bead flow cytometry, FAM-aptamer displacement from GRK2; P25098; 330,000 compounds, 0.59% hits; inhibition of aptamer binding, % at 10 µM;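 active means inhibition of aptamer binding above 40%, roughly 3 SD of noise, on plates passing a quality check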;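 further: median bead fluorescence of bound FAM aptamer so fluorescent compounds give negative values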
# DNMT1 block = blocks human DNA methyltransferase DNMT1; 360,000 compounds, 0.83% hits; P26358; AID 588458; inhibition (reported as % activation of signal), % at 10 µM; DNMT1 molecular beacon, Hinp1I cleavage, fluorescence; in the data active means inhibition above about 50%
# STEP inh = inhibitors of human striatal-enriched phosphatase STEP; P54829; recombinant STEP, OMFP fluorogenic substrate, fluorescence; inhibition, % at 20 µM; 360,000 compounds, 0.25% hits;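 active means inhibition at 20 µM, scaled per plate between control wells, above about 37%, limit read from the data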;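 further: 0% = DMSO with enzyme and substrate and 100% = substrate only without enzyme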
#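 medium = Bis-Tris buffer pH 6.0, 2.5 mM DTT, 0.005% Tween 20 | test system = STEP (striatal-enriched tyrosine phosphatase) enzyme, cell-free | measure = normalized % inhibition | compound dosing = 20 µM, 1% DMSO | also added = 25 µM OMFP | schedule = reaction 20 min, ambient temperature | measured by = fluorescence read at 480 nm ex / 540 nm em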
# Scp1 inh = blocks human Scp-1 phosphatase activity | AID 493091 | Recombinant Scp1, phosphopeptide, malachite green phosphate absorbance | 340,000 compounds, 0.88% hits | inhibition, % at 20 µM;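 active means inhibition above about 50% at 20 µM, limit read from the data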;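 further: plate controls were DMSO wells with enzyme for no effect and wells lacking enzyme for full effect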
# Target sequence (Q9GZU7 76-261 limits assumed): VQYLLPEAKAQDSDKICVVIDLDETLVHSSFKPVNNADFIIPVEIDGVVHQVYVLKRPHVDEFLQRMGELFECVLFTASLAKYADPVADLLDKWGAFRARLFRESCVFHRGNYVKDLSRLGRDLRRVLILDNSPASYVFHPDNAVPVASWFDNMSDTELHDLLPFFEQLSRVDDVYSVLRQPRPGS
#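 Test system – truncated SCP-1 phosphatase (76-261aa) · Reagent – Phosphorylated 17-residue peptide substrate · Incubation – 45 min room-temperature reaction, 5 min colour, 30 min stabiliser · Detection – colorimetric phosphate reagent with accelerator and stabiliser, absorbance at 630 nm · Measure – % inhibition at 20 µM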
# * marks the source's active call; other numbers are inactive results; . = no result shown; + = active, no number.
SMILES,LMPTP inh,SUMO1-SIM PPI,GRK2 aptamer HTS,DNMT1 block,STEP inh,Scp1 inh
C=C1C(=O)C23C(O)C1CCC2C12COC3(O)C(O)C1C(C)(C)CCC2O (centres undefined),-2,2,.,-2,-1,.
CCc1ccc(C2=NN(C(C)=O)C(c3ccco3)C2)cc1 (centres undefined),0,0,0,-1,-2,69*
O=C(CSc1nnc(CNC(=O)c2ccccc2F)o1)NC1CCCCC1,0,38*,4,4,-2,-2
Nc1ncc2c(n1)CC(c1ccco1)CC2=O (centres undefined),60*,7,0,2,-1,0
COc1ccc(NC(=O)c2cc3ccccc3cc2OC)cc1,1,-9,0,-16,-1,-14
CNc1ccc2c3c(cccc13)C(=O)N(C)C2=O,-21,-228,4,+,-206,-13
COc1cc(F)ccc1-c1csc(C(NC(C)=O)c2ccc(F)c(F)c2)n1 (centres undefined),-1,-1,.,10,-1,.
CCN1/C(=C/C=C/C=C/C=C/c2sc3ccccc3[n+]2CC)Sc2ccccc21,14,-37,22,81*,1,21
CN(C)c1ccc(/C=C2/SC(=O)N(CCN=C3NS(=O)(=O)c4ccccc43)C2=O)cc1,1,41*,1,-26,-1,-3
O=C1NC[C@H](CCCCN2CCN(Cc3ccccc3)C(=O)C2=O)N(Cc2ccccc2)C1=O,-1,-2,.,.,.,.
Nn1c(SCC(=O)Nc2c(F)cc(F)cc2Br)nnc1C1CCCCC1,0,46*,3,-46,4,0
CCOC(=O)c1ccc(N2CC(O)=C(c3nc4ccccc4c(=O)[nH]3)C2=N)cc1,-1,50*,0,-3,-1,9
Cc1cc2[nH]c3c(c[n+](C)c4ccccc34)c2cc1C,73*,-4,0,28,5,36
CS(=O)(=O)n1c2ccccc2c(=O)n1-c1ccccc1CCl,0,-1,.,-2,-1,.
COc1ccccc1-n1c(SCC(=O)N2CCOCC2)nc2cccnc21,0,2,0,0,-1,0
Cc1ccsc1C(=O)N1CCC1(C)C(=O)NS(=O)(=O)c1ccccc1C(F)(F)F (centres undefined),0,1,.,1,-1,.
O=C1C=C(NCc2ccccc2)c2ccccc2C1=O,10,44*,.,84*,5,-1
CCCCN(C=O)c1c(CC)nc2ccc(C(=O)N(C)Cc3ccco3)cn12,-2,6,.,4,0,.
C[n+]1c(/C=C/c2ccc3c(c2)OCO3)ccc2ccccc21,0,-8,0,2,-1,105*
CC(=O)NCCNc1nc2c(-c3ccccc3)nnn2c2ccccc12,3,-14,0,20,5,-1
Cc1cc2c(cc1C)-c1nnnn1C(N1CCC(Cc3ccccc3)CC1)C(=O)N2 (centres undefined),4,0,.,.,.,.
COc1ccc(OC)c(CN2CCN(C(=O)c3ccc(S(=O)(=O)N4CCCCCC4)cc3)CC2)c1,1,5,.,-1,2,.
O=C(Nc1ccc(-n2nncc2-c2ccco2)cc1)c1cc2ccccc2oc1=O,20,57*,4,112*,45*,35
COc1ccc(C(=O)Nn2c(C)nc3ccccc3c2=O)cc1[N+](=O)[O-],-1,-9,0,5,0,-10
CN(C)CCNC(=O)c1cccc(-c2cnc3c(NC=O)cc(-c4ccccc4F)cn23)c1,-3,9,.,-4,2,.
SMILES,LMPTP inh,SUMO1-SIM PPI,GRK2 aptamer HTS,DNMT1 block,STEP inh,Scp1 inh
CCN1/C(=C\c2ccc3cc(C)ccc3[n+]2CC)Sc2cc(C)c(C)cc21,44,-51,.,-8,1,13
Cn1c(=O)c2c(-c3ccccc3)n(-c3cccc(O)c3)cc2n(C)c1=O,-1,-17,.,-11,-2,.
O=C(O)c1ccccc1C(=O)Nc1ccc(Oc2ccccc2)cc1,0,-3,0,-1,1,-4
O=C1CSC(=S)N1/N=C/c1ccc(O)c(O)c1O,65*,10,4,4,15,53*
CCn1c(SCC(=O)Nc2ccc3c(c2)c2ccccc2n3CC)nnc1-c1ccco1,15,26,0,96*,0,74*
O=[N+]([O-])c1ccc(Cl)c2c1C1C=CCC1C(c1ccccn1)N2 (centres undefined),14,17,1,51*,4,-3
O=C(Nc1ccc2c(c1)OCO2)c1cnn2c(C(F)(F)F)cc(-c3ccco3)nc12,2,-4,0,-1,6,-3
Cc1cc(C(=O)OCC(=O)NC2CCCCC2C)c2ccccc2n1 (centres undefined),-1,-9,0,5,2,4
COc1cccc(S(=O)(=O)N(C)C[C@H]2OCc3cnnn3CCCC(=O)N([C@@H](C)CO)C[C@H]2C)c1,-2,3,.,2,-2,.
COc1ccc(CCNc2ccc(C(CC(N)=O)NC(=O)Cc3cccc4ccccc34)cc2[N+](=O)[O-])cc1 (centres undefined),3,-18,0,34,2,-8
COc1ccc(C(=O)Nc2ccccc2C(=O)NC(Cc2ccc(O)cc2)C(=O)NNC(=O)c2ccc(C)cc2)cc1 (centres undefined),11,78*,0,-8,4,-7
CN(C)c1ccc(C=c2c3cc([N+](=O)[O-])ccc3n3c2cc(-c2ccccc2)[n+]3C)cc1,68*,59*,.,36,9,4
CC[n+]1c(/C=C/N(C)c2ccccc2)n(-c2ccccc2)c2ccc(-c3nc4ccccc4s3)cc21,83*,-84,0,-1,10,32
Cc1cccc(C)c1NC(=O)C1(C)CN(S(C)(=O)=O)CC(=O)N1CCCN1CCOCC1 (centres undefined),-3,-5,.,.,.,.
CC(=O)N(CC(=O)N(CC(=O)O)c1ccc(Cl)cc1)c1ccc(Cl)cc1,-1,8,.,4,6,-8
CCSc1nc(C)nc2sc(C)c(C)c12,1,79*,3,24,4,-12
O=C(NC1CCCC1)c1ccc2nc(-c3ccco3)c(-c3ccco3)nc2c1,56*,36,8,113*,11,79*
CN(C)c1ccc(/C=N/N=C2/NC(=O)/C(=C/c3ccc([N+](=O)[O-])cc3)S2)cc1,4,-30,2,66*,7,-2
Cc1cccc(-c2nc(NCCCN3CCOCC3)c3ccccc3n2)c1,67*,3,0,-16,4,-9
O=S1(=O)CC(N2CCN(CCO)CC2)CN1Cc1ccccc1 (centres undefined),-1,-3,.,1,3,.
CN1CCCN(S(=O)(=O)c2cccc(Cl)c2Cl)CC1,-5,-1,0,3,0,-3
O=C1NC[C@@H](Cc2ccc(O)cc2)N(CCc2cc(C(F)(F)F)cc(C(F)(F)F)c2)C1=O,4,67*,.,.,.,.
COC(=O)[C@@]12C[C@@H](CC(=O)NCCCN3CCCC3=O)C(=O)N(Cc3ccc4c(c3)OCO4)C1=CCC(C)(C)C2,1,-2,.,.,.,.
O=P(O)(c1ccccc1)c1ccccc1O,-1,2,0,-1,-3,-4
CC1=C(/C=C/C(C)=N\NC(=O)c2ccncc2)C(C)(C)CCC1,-1,7,0,1,-2,1
CCn1cc(C(=O)O)c(=O)c2cc(F)c(N3CCN(C(=S)NC(=O)c4ccc(F)cc4)CC3)cc21,68*,6,0,1,2,19

# Assay outcomes from PubChem BioAssay.
